Drawing on ChEMBL document CHEMBL1147382, “Cytotoxic constituents from Hyptis verticillata” (J Nat Prod, 1993), this text covers Activity, LC50 and EC50 for six molecules.

Converted amounts (≈) assume the structure as drawn. The source made the active and inactive calls. The rule behind the calls is not given here.

The nature of data set [1]: Antimitotic activity in rat ASK cells assessed as reversal of astrocyte formation at 100 ug/mL. Type of data set: functional. The method in brief: (§1)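 Cultured rat glioma (ASK) cells were used, following Swanson et al. The antimitotic read-out was the dose giving 100% reversal of astrocyte conversion. Pure lignans were tested across a range of concentrations.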
The nature of data set [2]: Antimitotic activity in rat ASK cells assessed as reversal of astrocyte formation at 20 ug/mL. Type of data set: functional. In a few lines:
as §1

A short description of data set [3]: Antimitotic activity in rat ASK cells assessed as reversal of astrocyte formation at 4 ug/mL. The data set is classed as functional. The method in brief:
as §1

Data set [4] is described as follows: Antimitotic activity in rat ASK cells assessed as reversal of astrocyte formation at 0.8 ug/mL. Type of data set: functional. In a few lines:
as §1

Data set [5] in a line: Antimitotic activity in rat ASK cells assessed as reversal of astrocyte formation at 0.16 ug/mL. The data set is classed as functional. The method in brief: as §1
A short description of data set [6]: Antimitotic activity in rat ASK cells assessed as reversal of astrocyte formation at 0.032 ug/mL. The data set is classed as functional. In a few lines: as §1
The nature of data set [7]: Antimitotic activity in rat ASK cells assessed as reversal of astrocyte formation at 0.0064 ug/mL. Type of data set: functional. In a few lines:
as §1

Data set [8] can be described thus: Antimitotic activity in rat ASK cells assessed as reversal of astrocyte formation at 0.00128 ug/mL. Type of data set: functional. In a few lines:
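Cultured rat glioma (ASK) cells, run essentially by a previously published astrocyte-formation procedure. Antimitotic potential is scored as the dose needed to give 100% reversal of astrocyte conversion.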

The nature of data set [9]: Toxicity in brine shrimp. The data set is classed as organism-based. Conditions: artemia, in vivo.
The subject of another data set is P388. In words: Cytotoxicity in mouse P388 cells. Conditions: read-out: ED50 (the source's name). Type of data set: functional.
In the next data set the test system is A-431. In words: Cytotoxicity against human A431 cells. The data set is classed as functional. Conditions: read-out: ED50 (the source's name).
A short description of data set [10]: Cytotoxicity against human BC1 cells. Conditions: read-out: ED50 (the source's name). The data set is classed as functional.
For another data set, the system named is Col2. Description: Cytotoxicity against human Col2 cells. Conditions: read-out: ED50 (the source's name). The data set is classed as functional.
In the next data set the test system is HT. Description: Cytotoxicity against human HT cells. Type of data set: functional. Conditions: read-out: ED50 (the source's name).
The nature of data set [11]: Cytotoxicity against human KBV1 cells. Conditions: KB-V1, read-out: ED50 (the source's name). The data set is classed as functional.
The subject of the next data set is LNCaP. In words: Cytotoxicity against human LNCAP cells. Type of data set: functional. Conditions: read-out: ED50 (the source's name).
In another data set the test system is Lu1. In words: Cytotoxicity against human Lu1 cells. Type of data set: functional. Conditions: read-out: ED50 (the source's name).
Data set [12] is described as follows: Cytotoxicity against human U373 cells. The data set is classed as functional, U-373MG ATCC. Conditions: U373 MG, read-out: ED50 (the source's name).
A further data set relates to ZR-75-1. Description: Cytotoxicity against human ZR-75-1 cells. The data set is classed as functional. Conditions: read-out: ED50 (the source's name).
A further data set deals with KB. In words: Cytotoxicity against human KB cells. Type of data set: functional. Conditions: read-out: ED50 (the source's name).
The subject of a further data set is Candida albicans. In words: Antimicrobial activity against Candida albicans ATCC 10231 at 0.2 to 1 ug/ml. The data set is classed as functional, organism-based.

On to `COc1cc2cc(c1Cl)N(C)C(=O)C[C@H](OC(=O)[C@H](C)N(C)C(C)=O)[C@]1(C)O[C@H]1[C@H](C)[C@@H]1C[C@@](O)(NC(=O)O1)[C@H](OC)/C=C/C=C(\C)C2` [MAYTANSINE], for which the Activity in [1], in data set [2], in data set [3], in data set [4], in [5] and in data set [6] was 100% each time. Also, the Activity in data set [7] is recorded as 100%; in [8] it was 0%.

In the case of `CC[C@]1(O)C[C@@H]2CN(CCc3c([nH]c4ccccc34)[C@@](C(=O)OC)(c3cc4c(cc3OC)N(C)[C@H]3[C@@](O)(C(=O)OC)[C@H](OC(C)=O)[C@]5(CC)C=CCN6CC[C@]43[C@@H]65)C2)C1` [VINBLASTINE], the Activity in data set [1], in data set [2], in [3], in data set [4], in data set [5] and in data set [6] was 100% each time. Moreover, the Activity in data set [7] and in data set [8] was 0% each time.

As usually defined, the LC50 is the concentration that kills 50% of the test population. Higher therefore signals a less lethal substance. The molecule `COc1cc([C@@H]2c3cc4c(cc3C[C@H]3COC(=O)[C@@H]32)OCO4)cc(OC)c1O` [4'-DEMETHYLDEOXYPODOPHYLLOTOXIN] registered an LC50 in data set [9] of 0.2 µg/mL (≈ 0.52 µM). Moreover, the EC50 in the data set on P388 came to 0.005 µg/mL (≈ 0.013 µM); in the data set with A-431 it was 0.08 µg/mL (≈ 0.208 µM); in data set [10], 0.01 µg/mL (≈ 0.026 µM); in the data set with Col2, 0.03 µg/mL (≈ 0.078 µM); with HT, 0.01 µg/mL (≈ 0.026 µM); in [11], 0.02 µg/mL (≈ 0.052 µM). Besides, the EC50 in the data set with LNCaP was found to be 0.02 µg/mL (≈ 0.052 µM); in the data set with Lu1, 0.03 µg/mL (≈ 0.078 µM); in data set [12], 0.1 µg/mL (≈ 0.26 µM); with ZR-75-1, 2.1 µg/mL (≈ 5.46 µM); in the data set with KB it was 0.01 µg/mL (≈ 0.026 µM). Further, the Activity in [1], in [2], in [3], in data set [4], in [5] and in data set [6] was 100% throughout. For the same molecule, the Activity in data set [7] worked out at 0%. Moreover, the result in the data set on Candida albicans was Active.

As for `COc1cc(C[C@H]2C(=O)OC[C@@H]2Cc2ccc3c(c2)OCO3)cc(OC)c1OC`, the LC50 in data set [9] was 2.8 µg/mL (≈ 6.99 µM). The EC50 in the data set with P388 is 0.4 µg/mL (≈ 0.999 µM); with A-431, more than 20 µg/mL; in data set [10], 0.05 µg/mL (≈ 0.125 µM); with Col2, 0.08 µg/mL (≈ 0.2 µM); in the data set with HT, 0.07 µg/mL (≈ 0.175 µM); in [11] it was 0.06 µg/mL (≈ 0.15 µM). Further, the EC50 is 0.16 µg/mL (≈ 0.4 µM) with LNCaP; 0.1 µg/mL (≈ 0.25 µM) in the data set with Lu1; 0.3 µg/mL (≈ 0.749 µM) in data set [12]; 0.5 µg/mL (≈ 1.25 µM) with ZR-75-1; 0.08 µg/mL (≈ 0.2 µM) with KB. In addition, the Activity is recorded as 100% in [1]; 100% in data set [2]; 100% in [3]; 100% in data set [4]; 100% in data set [5]; 0% in data set [6]. In addition, in [7], the Activity is recorded as 0%. For the same molecule, the result in the data set with Candida albicans was Active.

`COc1cc2c(c(OC)c1OC)-c1ccc(OC)c(=O)cc1[C@@H](NC(C)=O)CC2` [COLCHICINE]: the Activity is given as 100% in [1]; 100% in [2]; 100% in [3]; 70% in [4]; 0% in [5]; 0% in data set [6]. Further, the Activity in data set [7] and in [8] was 0% in each case.

Turning to `CC[C@]1(O)C[C@H]2CN(CCc3c([nH]c4ccccc34)[C@@](C(=O)OC)(c3cc4c(cc3OC)N(C=O)[C@H]3[C@@](O)(C(=O)OC)[C@H](OC(C)=O)[C@]5(CC)C=CCN6CC[C@]43[C@@H]65)C2)C1` [VINCRISTINE], the Activity in data set [1] came to 100%; in data set [2], 100%; in data set [3], 100%; in [4], 100%; in data set [5] it was 100%; in data set [6], 0%. Moreover, the Activity in [7] and in data set [8] was 0% throughout.
